# Source: publication PMC10971414 (Science Advances, 2024)
# Tested on: FKBP12^F36V-PTPN2 H1975 cells
# Assay: Cell viability by CellTiter-Glo, FKBP12F36V-PTPN2 H1975
# Assay type: cell-based
# Details: read-out: IC50, cell viability; 6 days
# Outline: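 H1975 cells lentivirally transduced to express Flag-FKBP12F36V-PTPN2 (TC45 short isoform) were seeded at 3000 cells/well in full medium for 24 h. They were then treated with test compound at a range of concentrations under serum-free conditions for 4 or 6 days. Viability was measured by CellTiter-Glo luminescence and normalised to DMSO controls. Three replicates, mean and SD.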
compound,measurement,value
CN(C)C/C=C/C(=O)Nc1cc2c(Nc3ccc(F)c(Cl)c3)ncnc2cc1O[C@H]1CCOC1 [afatinib],IC50,2.11 µM
